Converted amounts (≈) assume the structure as drawn.
Experiments:
Staphylococcus aureus [1] = experiment: Antibacterial activity against methicillin-resistant Staphylococcus aureus NRS107 after 20 hrs by broth microdilution assay; format: functional; settings: NRS107, 20 h
How it was run: (§1)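 Broth microdilution per CLSI in cation-adjusted Mueller Hinton broth. Compounds serially diluted, in triplicate. Incubation at 37 °C for at least 20 hours. MIC taken as the lowest concentration with no visible bacterial growth.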

Staphylococcus aureus [2] = experiment: Antibacterial activity against methicillin-resistant Staphylococcus aureus USA300 after 20 hrs by broth microdilution assay; format: functional; settings: USA300, 20 h; how it was run: as §1
Staphylococcus aureus [3] = experiment: Bactericidal activity against methicillin-resistant Staphylococcus aureus USA300 up to 18 hrs by broth microdilution assay; format: functional; settings: USA300, 18 h, read-out: MBC99.9
Staphylococcus aureus [4] = experiment: Bactericidal activity against methicillin-resistant Staphylococcus aureus NRS107 up to 18 hrs by broth microdilution assay; format: functional; settings: NRS107, 18 h, read-out: MBC99.9
Staphylococcus aureus [5] = experiment: Antibacterial activity against methicillin-resistant Staphylococcus aureus NRS119 after 20 hrs by broth microdilution assay; format: functional; settings: NRS119, 20 h; how it was run: as §1
Staphylococcus aureus [6] = experiment: Bactericidal activity against methicillin-resistant Staphylococcus aureus NRS119 up to 18 hrs by broth microdilution assay; format: functional; settings: NRS119, 18 h, read-out: MBC99.9
Staphylococcus aureus [7] = experiment: Antibacterial activity against methicillin-resistant Staphylococcus aureus NRS123 (USA400) after 20 hrs by broth microdilution assay; format: functional; how it was run: as §1
Staphylococcus aureus [8] = experiment: Bactericidal activity against methicillin resistant Staphylococcus aureus NRS123 (USA400) up to 18 hrs by broth microdilution assay; format: functional; settings: read-out: MBC99.9
Staphylococcus aureus [9] = experiment: Antibacterial activity against vancomycin-resistant Staphylococcus aureus VRS10 after 20 hrs by broth microdilution assay; format: functional; settings: VRS10, 20 h; how it was run: as §1
Staphylococcus aureus [10] = experiment: Bactericidal activity against methicillin resistant vancomycin-resistant Staphylococcus aureus VRS10 up to 18 hrs by broth microdilution assay; format: functional; settings: VRS10, 18 h, read-out: MBC99.9
Staphylococcus aureus [11] = experiment: Antibacterial activity against vancomycin-resistant Staphylococcus aureus VRS11a after 20 hrs by broth microdilution assay; format: functional; how it was run: as §1
Staphylococcus aureus [12] = experiment: Bactericidal activity against methicillin resistant vancomycin-resistant Staphylococcus aureus VRS11a up to 18 hrs by broth microdilution assay; format: functional; settings: read-out: MBC99.9
Staphylococcus aureus [13] = experiment: Antibacterial activity against vancomycin-resistant Staphylococcus aureus VRS12 after 20 hrs by broth microdilution assay; format: functional; settings: VRS12, 20 h; how it was run: as §1
Staphylococcus aureus [14] = experiment: Bactericidal activity against methicillin resistant vancomycin-resistant Staphylococcus aureus VRS12 up to 18 hrs by broth microdilution assay; format: functional; settings: VRS12, 18 h, read-out: MBC99.9
How it was run: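 MBC set up from the MIC plates. Aliquots from wells with no growth spotted onto tryptic soy agar and incubated at 37 °C for at least 18 hours. MBC taken as the lowest concentration giving 99.9% inhibition of bacterial growth.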

Staphylococcus aureus [15] = experiment: Potency index, ratio of vancomycin MIC to compound MIC for antibacterial activity against vancomycin-resistant Staphylococcus aureus VRS10; format: functional
Staphylococcus aureus [16] = experiment: Potency index, ratio of vancomycin MIC to compound MIC for antibacterial activity against vancomycin-resistant Staphylococcus aureus VRS11a; format: functional
Staphylococcus aureus [17] = experiment: Potency index, ratio of vancomycin MIC to compound MIC for antibacterial activity against vancomycin-resistant Staphylococcus aureus VRS12; format: functional
Staphylococcus aureus [18] = experiment: Ratio of MBC to MIC for methicillin-resistant Staphylococcus aureus USA300; format: functional
How it was run: (§2)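 MBC/MIC ratio. […] MBC by plating no-growth wells onto tryptic soy agar at 37 °C for at least 18 h; taken as the concentration giving 99.9% growth inhibition.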

Staphylococcus aureus [19] = experiment: Ratio of MBC to MIC for methicillin-resistant Staphylococcus aureus NRS107; format: functional; how it was run: as §2
Staphylococcus aureus [20] = experiment: Ratio of MBC to MIC for methicillin-resistant Staphylococcus aureus NRS119; format: functional; how it was run: as §2
Staphylococcus aureus [21] = experiment: Ratio of MBC to MIC for methicillin-resistant Staphylococcus aureus NRS123 (USA400); format: functional; how it was run: as §2
Staphylococcus aureus [22] = experiment: Ratio of MBC to MIC for vancomycin-resistant Staphylococcus aureus VRS10; format: functional; how it was run: as §2
Staphylococcus aureus [23] = experiment: Ratio of MBC to MIC for vancomycin-resistant Staphylococcus aureus VRS11a; format: functional; how it was run: as §2
Staphylococcus aureus [24] = experiment: Ratio of MBC to MIC for vancomycin-resistant Staphylococcus aureus VRS12; format: functional; how it was run: as §2
HRT-18 cell line = experiment: Cytotoxicity against human HRT18 cells assessed as reduction in cell viability up to 32 ug/ml after 2 hrs by MTS assay; format: cell-based; settings: hrt-18, 2 h
[25] = Selectivity index, ratio of toxic concentration for human HRT18 cells to MIC for methicillin-resistant Staphylococcus aureus; format: toxicity; settings: read-out: Selectivity Index
Staphylococcus aureus [26] = experiment: Inhibition of UPPS/UPPP in vancomycin-resistant Staphylococcus aureus VRS10 assessed as potentiation of vancomycin-induced antibacterial activity by measuring fold reduction in vancomycin MIC at 0.5 times MIC preincubated for 30 mins followed by vancomycin addition measured after 20 to 22 hrs by broth microdilution assay relative to control
How it was run: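 VRS10 suspension pre-exposed to compound at ½ × MIC for 30 min at room temperature. […] Incubation at 37 °C for 20–22 h before the MIC was read; untreated bacteria served as control.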

Row | Structure (SMILES) | MIC (Staphylococcus aureus [1]) [µg/mL] | MIC (Staphylococcus aureus [2]) [µg/mL] | MBC (Staphylococcus aureus [3]) [µg/mL] | MBC (Staphylococcus aureus [4]) [µg/mL] | MIC (Staphylococcus aureus [5]) [µg/mL] | MBC (Staphylococcus aureus [6]) [µg/mL] | MIC (Staphylococcus aureus [7]) [µg/mL] | MBC (Staphylococcus aureus [8]) [µg/mL] | MIC (Staphylococcus aureus [9]) [µg/mL] | MBC (Staphylococcus aureus [10]) [µg/mL] | MIC (Staphylococcus aureus [11]) [µg/mL] | MBC (Staphylococcus aureus [12]) [µg/mL] | MIC (Staphylococcus aureus [13]) [µg/mL] | MBC (Staphylococcus aureus [14]) [µg/mL] | Ratio (Staphylococcus aureus [15]) | Ratio (Staphylococcus aureus [16]) | Ratio (Staphylococcus aureus [17]) | Ratio (Staphylococcus aureus [18]) | Ratio (Staphylococcus aureus [19]) | Ratio (Staphylococcus aureus [22]) | also measured
1 | C/C(=N\NC(=N)N)c1sc(-c2ccc(C#CCC3CCCC3)cc2)nc1C | 2 (≈ 5.27 µM) | 4 (≈ 10.5 µM) | 4 (≈ 10.5 µM) | 4 (≈ 10.5 µM) | 4 (≈ 10.5 µM) | 4 (≈ 10.5 µM) | 2 (≈ 5.27 µM) | 2 (≈ 5.27 µM) | 2 (≈ 5.27 µM) | 4 (≈ 10.5 µM) | 4 (≈ 10.5 µM) | 4 (≈ 10.5 µM) | 2 (≈ 5.27 µM) | 2 (≈ 5.27 µM) | >100 | >100 | >100 | <=3 | <=3 | <=3 | Ratio (Staphylococcus aureus [20]): <=3; Ratio (Staphylococcus aureus [21]): <=3; Ratio (Staphylococcus aureus [23]): <=3; Ratio (Staphylococcus aureus [24]): <=3
2 | C/C(=N\NC1=NCCN1)c1sc(-c2ccc(C#CC(C)(C)N)cc2)nc1C | – | > 64 | > 64 | – | – | – | – | – | – | – | – | – | – | – | – | – | – | <=3 | – | – | –
3 | CCCCCCC#Cc1ccc(-c2nc(C)c(/C(C)=N/NC(=N)N)s2)cc1 | 4 (≈ 10.5 µM) | 4 (≈ 10.5 µM) | 8 (≈ 21 µM) | 8 (≈ 21 µM) | 1 (≈ 2.62 µM) | 4 (≈ 10.5 µM) | 4 (≈ 10.5 µM) | 4 (≈ 10.5 µM) | 2 (≈ 5.24 µM) | 4 (≈ 10.5 µM) | 0.5 (≈ 1.31 µM) | 2 (≈ 5.24 µM) | 2 (≈ 5.24 µM) | 4 (≈ 10.5 µM) | >100 | >100 | 8 | <=3 | <=3 | <=3 | Ratio (Staphylococcus aureus [20]; read-out: Ratio): 4; Ratio (Staphylococcus aureus [21]): <=3; Ratio (Staphylococcus aureus [23]; read-out: Ratio): 4; Ratio (Staphylococcus aureus [24]): <=3; Activity (HRT-18 cell line): Non-Toxic; selectivity ratio [25]: 7 to 31
4 | C/C(=N\NC(=N)N)c1sc(-c2ccc(C#CC(C)(C)C)cc2)nc1C | 2 (≈ 5.66 µM) | 4 (≈ 11.3 µM) | 4 (≈ 11.3 µM) | 4 (≈ 11.3 µM) | 2 (≈ 5.66 µM) | 2 (≈ 5.66 µM) | 4 (≈ 11.3 µM) | 16 (≈ 45.3 µM) | 4 (≈ 11.3 µM) | 4 (≈ 11.3 µM) | 2 (≈ 5.66 µM) | 8 (≈ 22.6 µM) | 4 (≈ 11.3 µM) | 4 (≈ 11.3 µM) | >100 | >100 | 4 | <=3 | <=3 | <=3 | Ratio (Staphylococcus aureus [20]): <=3; Ratio (Staphylococcus aureus [21]; read-out: Ratio): 4; Ratio (Staphylococcus aureus [23]; read-out: Ratio): 4; Ratio (Staphylococcus aureus [24]): <=3; Activity (HRT-18 cell line): Non-Toxic; selectivity ratio [25]: 7 to 31
5 | C/C(=N\NC1=NCCN1)c1sc(-c2ccc(C#CC3CCCCC3)cc2)nc1C | – | 8 (≈ 19.7 µM) | 8 (≈ 19.7 µM) | – | – | – | – | – | – | – | – | – | – | – | – | – | – | <=3 | – | – | –
6 | C/C(=N\NC1=NCCN1)c1sc(-c2ccc(C#CC(C)(C)C)cc2)nc1C | 2 (≈ 5.27 µM) | 2 (≈ 5.27 µM) | 4 (≈ 10.5 µM) | 4 (≈ 10.5 µM) | 2 (≈ 5.27 µM) | 2 (≈ 5.27 µM) | 4 (≈ 10.5 µM) | 16 (≈ 42.2 µM) | 4 (≈ 10.5 µM) | 4 (≈ 10.5 µM) | 4 (≈ 10.5 µM) | 4 (≈ 10.5 µM) | 4 (≈ 10.5 µM) | 8 (≈ 21.1 µM) | >100 | >100 | 4 | <=3 | <=3 | <=3 | Ratio (Staphylococcus aureus [20]): <=3; Ratio (Staphylococcus aureus [21]; read-out: Ratio): 4; Ratio (Staphylococcus aureus [23]): <=3; Ratio (Staphylococcus aureus [24]): <=3; Activity (HRT-18 cell line): Non-Toxic; selectivity ratio [25]: 7 to 31
7 | C/C(=N\NC(=N)N)c1sc(-c2ccc(C#Cc3ccccc3)cc2)nc1C | 2 (≈ 5.35 µM) | 1 (≈ 2.68 µM) | 1 (≈ 2.68 µM) | 2 (≈ 5.35 µM) | 1 (≈ 2.68 µM) | 2 (≈ 5.35 µM) | 1 (≈ 2.68 µM) | 4 (≈ 10.7 µM) | 1 (≈ 2.68 µM) | 2 (≈ 5.35 µM) | 1 (≈ 2.68 µM) | 2 (≈ 5.35 µM) | 2 (≈ 5.35 µM) | 2 (≈ 5.35 µM) | >100 | >100 | 8 | <=3 | <=3 | <=3 | Ratio (Staphylococcus aureus [20]): <=3; Ratio (Staphylococcus aureus [21]; read-out: Ratio): 4; Ratio (Staphylococcus aureus [23]): <=3; Ratio (Staphylococcus aureus [24]): <=3; Activity (HRT-18 cell line): Non-Toxic; selectivity ratio [25]: 7 to 31; fold change (FC) (Staphylococcus aureus [26]): 512

Source: ChEMBL document CHEMBL4196022, “Alkynyl-containing phenylthiazoles: Systemically active antibacterial agents effective against methicillin-resistant Staphylococcus aureus (MRSA)” (Eur J Med Chem, 2018)
